Laboratory results from ChEMBL document CHEMBL1165965, “Synthesis and structure-activity relationships of 1,2,3,4-tetrahydropyrido[2,3-b]pyrazines as potent and selective inhibitors of the anaplastic lymphoma kinase” (Bioorg Med Chem, 2010).
One block for each compound: values may come before it.

Columns and labels:
[1] = target: Ribosomal protein S6 kinase alpha-1 (Homo sapiens) (UniProt Q15418); assay: Inhibition of RPS6KA1 C-terminal domain2 at 1 uM
[2] = target: Tyrosine-protein kinase Srms (Homo sapiens) (UniProt Q9H3Y6); assay: Inhibition of SRMS at 1 uM
[3] = target: T1, Serine/threonine-protein kinase TAO1 (Homo sapiens) (UniProt Q7L7X3); assay: Inhibition of TAOK1 at 1 uM
T1 sequence (whole entry): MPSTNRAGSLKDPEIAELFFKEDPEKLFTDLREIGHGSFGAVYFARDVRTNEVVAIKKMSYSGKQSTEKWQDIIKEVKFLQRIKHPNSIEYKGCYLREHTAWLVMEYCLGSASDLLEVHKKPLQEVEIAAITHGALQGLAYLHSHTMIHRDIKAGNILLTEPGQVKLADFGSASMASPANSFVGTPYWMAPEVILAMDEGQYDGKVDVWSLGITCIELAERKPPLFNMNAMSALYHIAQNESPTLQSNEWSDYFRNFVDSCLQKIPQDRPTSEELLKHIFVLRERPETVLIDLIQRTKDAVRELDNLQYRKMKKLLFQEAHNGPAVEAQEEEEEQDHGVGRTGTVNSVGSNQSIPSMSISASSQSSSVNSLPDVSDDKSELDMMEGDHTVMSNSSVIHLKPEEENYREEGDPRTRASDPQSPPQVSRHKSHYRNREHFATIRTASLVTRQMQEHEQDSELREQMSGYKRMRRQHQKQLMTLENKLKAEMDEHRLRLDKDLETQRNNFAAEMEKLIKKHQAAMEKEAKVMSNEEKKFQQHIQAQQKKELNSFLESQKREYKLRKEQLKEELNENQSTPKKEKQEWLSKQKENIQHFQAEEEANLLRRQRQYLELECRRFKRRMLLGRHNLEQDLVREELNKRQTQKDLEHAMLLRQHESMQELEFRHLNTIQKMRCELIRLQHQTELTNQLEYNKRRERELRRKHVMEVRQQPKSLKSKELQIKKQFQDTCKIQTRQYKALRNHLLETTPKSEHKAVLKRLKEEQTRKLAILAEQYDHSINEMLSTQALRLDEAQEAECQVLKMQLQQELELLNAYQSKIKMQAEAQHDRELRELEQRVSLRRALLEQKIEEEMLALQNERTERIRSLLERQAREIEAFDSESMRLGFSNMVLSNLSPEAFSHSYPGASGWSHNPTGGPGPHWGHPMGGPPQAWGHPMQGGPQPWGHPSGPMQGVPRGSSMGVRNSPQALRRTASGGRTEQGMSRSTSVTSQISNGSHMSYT

[4] = target: ALK tyrosine kinase receptor (Homo sapiens, UniProt Q9UM73); assay: Inhibition of ALK at 1 uM
[5] = target: T2, Serine/threonine-protein kinase DCLK2 (Homo sapiens) (UniProt Q8N568); assay: Inhibition of DCAMKL2 at 1 uM
T2 sequence (whole entry): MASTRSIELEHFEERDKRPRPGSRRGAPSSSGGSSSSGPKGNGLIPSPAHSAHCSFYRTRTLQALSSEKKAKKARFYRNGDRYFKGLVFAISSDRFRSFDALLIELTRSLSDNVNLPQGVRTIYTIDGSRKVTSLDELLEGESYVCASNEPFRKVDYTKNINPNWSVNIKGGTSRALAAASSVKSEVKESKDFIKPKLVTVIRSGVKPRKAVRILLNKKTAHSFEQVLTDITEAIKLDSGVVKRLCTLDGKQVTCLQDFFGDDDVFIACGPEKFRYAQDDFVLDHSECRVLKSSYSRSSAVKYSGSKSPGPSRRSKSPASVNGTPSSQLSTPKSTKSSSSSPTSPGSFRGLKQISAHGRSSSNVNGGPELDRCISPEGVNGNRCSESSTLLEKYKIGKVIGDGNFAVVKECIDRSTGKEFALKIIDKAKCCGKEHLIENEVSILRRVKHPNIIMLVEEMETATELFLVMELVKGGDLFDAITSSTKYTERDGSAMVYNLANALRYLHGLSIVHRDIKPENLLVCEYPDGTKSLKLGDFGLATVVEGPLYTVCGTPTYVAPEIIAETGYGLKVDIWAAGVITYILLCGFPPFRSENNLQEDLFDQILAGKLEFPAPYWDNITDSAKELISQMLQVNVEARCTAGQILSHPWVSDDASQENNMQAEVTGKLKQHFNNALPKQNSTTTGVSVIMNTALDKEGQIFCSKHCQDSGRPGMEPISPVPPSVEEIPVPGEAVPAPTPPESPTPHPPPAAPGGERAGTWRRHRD

[6] = target: Dual specificity tyrosine-phosphorylation-regulated kinase 1A (Homo sapiens) (UniProt Q13627); assay: Inhibition of DYRK1A at 1 uM
[7] = test system: Epidermal growth factor receptor (Homo sapiens), P00533 [G719S]; assay: Inhibition of EGFR G719S mutant at 1 uM; type: protein assay
Outline: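 Single-concentration screen using Ambit Bioscience KINOMEscan technology across a panel of 250–400 kinases. Per-kinase inhibition from this screen was summarized as S(90), the fraction of kinases inhibited by more than 90%.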

Chain of ALK tyrosine kinase receptor (Q9UM73 19-1620 limits assumed): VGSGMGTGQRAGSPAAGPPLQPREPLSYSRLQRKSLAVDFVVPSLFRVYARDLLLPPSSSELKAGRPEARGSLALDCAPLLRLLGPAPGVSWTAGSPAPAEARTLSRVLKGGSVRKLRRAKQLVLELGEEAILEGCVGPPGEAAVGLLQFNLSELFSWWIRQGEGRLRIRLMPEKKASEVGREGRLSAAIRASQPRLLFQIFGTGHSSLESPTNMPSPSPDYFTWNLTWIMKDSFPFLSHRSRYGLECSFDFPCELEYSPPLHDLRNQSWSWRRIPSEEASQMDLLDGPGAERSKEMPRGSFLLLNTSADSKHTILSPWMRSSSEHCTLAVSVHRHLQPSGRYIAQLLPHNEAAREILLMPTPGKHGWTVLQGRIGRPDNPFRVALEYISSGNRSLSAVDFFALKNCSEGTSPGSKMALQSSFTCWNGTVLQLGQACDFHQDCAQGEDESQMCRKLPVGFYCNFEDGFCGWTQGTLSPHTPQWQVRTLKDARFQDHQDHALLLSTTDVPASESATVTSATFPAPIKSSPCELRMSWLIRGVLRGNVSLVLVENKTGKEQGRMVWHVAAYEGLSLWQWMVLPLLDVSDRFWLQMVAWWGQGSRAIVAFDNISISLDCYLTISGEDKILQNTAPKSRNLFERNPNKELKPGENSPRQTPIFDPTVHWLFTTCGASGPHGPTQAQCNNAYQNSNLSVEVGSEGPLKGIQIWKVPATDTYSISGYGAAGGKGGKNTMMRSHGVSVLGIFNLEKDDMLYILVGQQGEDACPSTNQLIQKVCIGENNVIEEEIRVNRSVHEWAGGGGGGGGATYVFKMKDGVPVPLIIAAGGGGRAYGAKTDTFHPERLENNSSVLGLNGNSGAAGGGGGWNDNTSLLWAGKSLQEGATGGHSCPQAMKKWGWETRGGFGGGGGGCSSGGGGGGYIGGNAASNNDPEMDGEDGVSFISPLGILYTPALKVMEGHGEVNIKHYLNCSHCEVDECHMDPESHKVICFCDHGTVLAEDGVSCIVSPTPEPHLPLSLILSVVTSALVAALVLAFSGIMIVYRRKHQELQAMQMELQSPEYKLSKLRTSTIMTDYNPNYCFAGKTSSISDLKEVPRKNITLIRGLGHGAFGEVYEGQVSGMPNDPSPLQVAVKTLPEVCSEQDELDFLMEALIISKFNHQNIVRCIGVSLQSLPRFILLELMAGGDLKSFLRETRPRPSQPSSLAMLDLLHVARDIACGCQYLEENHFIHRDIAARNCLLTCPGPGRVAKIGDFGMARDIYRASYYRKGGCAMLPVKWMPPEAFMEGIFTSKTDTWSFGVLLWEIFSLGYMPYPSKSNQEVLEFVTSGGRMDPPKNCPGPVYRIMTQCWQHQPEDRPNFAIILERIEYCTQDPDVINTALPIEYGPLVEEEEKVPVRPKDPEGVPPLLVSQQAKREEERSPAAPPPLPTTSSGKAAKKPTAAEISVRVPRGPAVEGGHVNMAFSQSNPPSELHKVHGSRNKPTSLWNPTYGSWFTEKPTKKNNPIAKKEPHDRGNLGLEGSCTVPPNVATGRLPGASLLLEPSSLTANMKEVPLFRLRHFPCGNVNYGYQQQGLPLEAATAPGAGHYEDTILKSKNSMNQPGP
Chain of Tyrosine-protein kinase Srms (Homo sapiens) (Q9H3Y6 whole entry): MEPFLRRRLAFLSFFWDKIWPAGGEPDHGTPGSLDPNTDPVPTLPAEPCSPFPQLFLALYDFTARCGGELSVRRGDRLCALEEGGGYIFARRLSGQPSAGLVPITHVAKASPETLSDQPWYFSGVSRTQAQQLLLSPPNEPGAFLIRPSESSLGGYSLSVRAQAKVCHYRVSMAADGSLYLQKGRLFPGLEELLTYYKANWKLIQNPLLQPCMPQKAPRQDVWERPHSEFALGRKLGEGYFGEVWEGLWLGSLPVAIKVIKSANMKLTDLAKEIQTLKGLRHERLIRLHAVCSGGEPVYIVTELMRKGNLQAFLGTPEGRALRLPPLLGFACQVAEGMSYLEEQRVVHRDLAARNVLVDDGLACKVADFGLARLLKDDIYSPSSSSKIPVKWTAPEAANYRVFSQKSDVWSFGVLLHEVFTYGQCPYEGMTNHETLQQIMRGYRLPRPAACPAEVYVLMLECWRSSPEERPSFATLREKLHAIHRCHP
Chain of Ribosomal protein S6 kinase alpha-1 (Homo sapiens) (Q15418 whole entry, the tested form may be a part): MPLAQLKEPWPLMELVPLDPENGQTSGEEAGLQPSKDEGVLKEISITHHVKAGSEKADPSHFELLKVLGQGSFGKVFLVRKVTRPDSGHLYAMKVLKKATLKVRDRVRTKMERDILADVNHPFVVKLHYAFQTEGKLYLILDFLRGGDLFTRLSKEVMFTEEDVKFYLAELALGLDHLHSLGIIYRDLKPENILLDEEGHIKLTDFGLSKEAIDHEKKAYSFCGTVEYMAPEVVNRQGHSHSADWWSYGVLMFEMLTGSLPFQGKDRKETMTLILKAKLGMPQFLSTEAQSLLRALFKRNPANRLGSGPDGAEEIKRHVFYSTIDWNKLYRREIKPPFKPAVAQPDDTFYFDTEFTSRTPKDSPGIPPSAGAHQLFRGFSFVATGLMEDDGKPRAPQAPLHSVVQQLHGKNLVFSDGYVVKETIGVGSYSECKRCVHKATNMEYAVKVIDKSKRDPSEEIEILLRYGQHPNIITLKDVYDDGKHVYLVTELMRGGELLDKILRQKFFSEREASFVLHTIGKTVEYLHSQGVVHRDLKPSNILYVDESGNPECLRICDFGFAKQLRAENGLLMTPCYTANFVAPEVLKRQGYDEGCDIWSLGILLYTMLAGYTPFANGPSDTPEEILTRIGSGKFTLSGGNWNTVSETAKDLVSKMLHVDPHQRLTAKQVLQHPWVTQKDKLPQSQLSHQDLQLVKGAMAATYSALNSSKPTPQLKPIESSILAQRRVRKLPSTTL
Chain of Epidermal growth factor receptor (Homo sapiens), P00533 [G719S] (P00533 whole entry G719S): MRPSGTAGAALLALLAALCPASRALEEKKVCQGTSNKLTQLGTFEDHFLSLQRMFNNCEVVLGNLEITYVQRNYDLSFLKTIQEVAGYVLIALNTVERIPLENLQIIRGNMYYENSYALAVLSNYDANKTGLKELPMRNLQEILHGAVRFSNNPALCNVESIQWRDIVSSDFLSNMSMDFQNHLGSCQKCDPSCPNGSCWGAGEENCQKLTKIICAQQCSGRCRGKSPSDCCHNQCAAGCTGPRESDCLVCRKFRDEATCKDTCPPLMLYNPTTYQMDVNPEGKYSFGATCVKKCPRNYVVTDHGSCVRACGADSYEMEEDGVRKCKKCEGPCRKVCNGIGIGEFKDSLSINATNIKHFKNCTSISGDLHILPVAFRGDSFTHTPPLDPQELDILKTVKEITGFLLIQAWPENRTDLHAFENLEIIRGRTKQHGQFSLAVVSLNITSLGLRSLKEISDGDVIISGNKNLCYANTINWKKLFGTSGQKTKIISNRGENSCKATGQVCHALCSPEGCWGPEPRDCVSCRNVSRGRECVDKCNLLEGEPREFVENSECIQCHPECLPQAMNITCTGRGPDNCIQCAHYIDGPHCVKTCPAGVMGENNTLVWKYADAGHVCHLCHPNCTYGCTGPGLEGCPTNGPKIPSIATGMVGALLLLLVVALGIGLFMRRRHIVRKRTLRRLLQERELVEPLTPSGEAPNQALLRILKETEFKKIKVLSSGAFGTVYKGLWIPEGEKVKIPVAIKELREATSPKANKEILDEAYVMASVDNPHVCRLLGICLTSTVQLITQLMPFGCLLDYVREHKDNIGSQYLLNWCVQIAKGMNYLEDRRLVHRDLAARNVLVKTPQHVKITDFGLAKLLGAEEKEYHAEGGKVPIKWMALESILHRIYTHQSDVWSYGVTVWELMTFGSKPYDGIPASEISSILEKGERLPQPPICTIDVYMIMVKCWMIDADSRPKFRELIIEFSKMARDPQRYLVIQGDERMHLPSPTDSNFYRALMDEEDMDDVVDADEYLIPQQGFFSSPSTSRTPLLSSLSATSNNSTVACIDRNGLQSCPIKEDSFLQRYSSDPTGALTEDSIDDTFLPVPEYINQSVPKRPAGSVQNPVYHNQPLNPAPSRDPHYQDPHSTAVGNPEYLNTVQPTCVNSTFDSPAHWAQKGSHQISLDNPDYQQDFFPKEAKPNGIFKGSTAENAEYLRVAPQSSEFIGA

Compound: CN1CCN(c2ccc(-c3cnc4c(c3)N(Cc3cc(F)ccc3F)CCN4)cn2)CC1
inhibition [1]: < 50%
inhibition [2]: < 50%
inhibition [3]: < 50%
inhibition [4]: 96.7%
inhibition [5]: < 50%
inhibition [6]: < 50%
inhibition [7]: < 50%

Compound: O=C(c1ccc(-c2cnc3c(c2)N(Cc2cc(Cl)ccc2C(F)(F)F)CCN3)cc1)N1CCCCC1
inhibition [1]: < 50%
inhibition [4]: < 50%
inhibition [7]: < 50%

Compound: COC1CCN(C(=O)c2ccc(-c3cnc4c(c3)N(Cc3cc(Cl)ccc3C(F)(F)F)CCN4)cc2)CC1
inhibition [1]: < 50%
inhibition [2]: < 50%
inhibition [4]: 85.6%
inhibition [7]: < 50%

Compound: CC(=O)N1CCN(c2cc(-c3cnc4c(c3)N(Cc3cc(Cl)ccc3C(F)(F)F)CCN4)ccn2)CC1
inhibition [1]: < 50%
inhibition [2]: < 50%
inhibition [3]: < 50%
inhibition [4]: 98%
inhibition [5]: < 50%
inhibition [6]: < 50%
inhibition [7]: < 50%

Compound: FC(F)(F)c1ccc(Cl)cc1CN1CCNc2ncc(-c3ccnc(N4CCNCC4)c3)cc21
inhibition [1]: < 50%
inhibition [2]: < 50%
inhibition [3]: < 50%
inhibition [4]: 99%
inhibition [5]: 96%
inhibition [6]: < 50%
inhibition [7]: < 50%

Compound: CN1CCN(c2ccc(-c3cnc4c(c3)N(Cc3cc(Cl)ccc3Cl)CCN4)cn2)CC1
inhibition [1]: < 50%
inhibition [2]: < 50%
inhibition [3]: < 50%
inhibition [4]: 98%
inhibition [5]: < 50%
inhibition [6]: < 50%
inhibition [7]: < 50%

The remaining lines, values ahead:

inhibition [1]: < 50%
inhibition [2]: < 50%
inhibition [4]: 83.4%
inhibition [7]: < 50%
Compound: O=C(c1ccc(-c2cnc3c(c2)N(Cc2cc(Cl)ccc2C(F)(F)F)CCN3)cc1)N1CCC(N2CCCC2)CC1

inhibition [1]: < 50%
inhibition [2]: < 50%
inhibition [3]: < 50%
inhibition [4]: 97%
inhibition [5]: < 50%
inhibition [6]: < 50%
inhibition [7]: < 50%
Compound: CN1CCN(c2ccc(-c3cnc4c(c3)N(Cc3c(F)ccc(F)c3Cl)CCN4)cn2)CC1

inhibition [1]: < 50%
inhibition [4]: < 50%
inhibition [7]: < 50%
Compound: O=C(O)c1ccc(-c2cnc3c(c2)N(Cc2cc(Cl)ccc2C(F)(F)F)CCN3)cc1

inhibition [1]: < 50%
inhibition [2]: < 50%
inhibition [3]: < 50%
inhibition [4]: 98%
inhibition [5]: < 50%
inhibition [6]: < 50%
inhibition [7]: < 50%
Compound: CN1CCN(c2ccc(-c3cnc4c(c3)N(Cc3cc(Cl)ccc3C(F)(F)F)CCN4)cn2)CC1
